Data taken from the EternaBench riboswitch data.

Test system: MS2 coat protein
Experiment: apparent Kd, MS2 coat protein; higher = weaker binding; RNA-MaP array; FMN 200 µM where present
In short: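 Green signal was scaled to red-channel RNA signal and control-cluster median Fmax, and the apparent Kd was taken as the median of filtered per-cluster binding-curve fits. The binding series used SNAP-549-labelled MS2 coat protein from 0.7 or 1.5 nM, doubling to 3 µM, on designs transcribed by stalled E. coli RNA polymerase on Illumina sequencing-chip clusters. Each series ran without and then with constant ligand in 100 mM Tris-HCl pH 7.5, 80 mM KCl, 4 mM MgCl2, BSA, DTT, yeast tRNA and Tween-20.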

[1] = designed as: OFF switch for flavin mononucleotide, no ligand
[2] = ligand present: flavin mononucleotide, designed as: OFF switch for flavin mononucleotide
[3] = designed as: ON switch for flavin mononucleotide, no ligand
[4] = ligand present: flavin mononucleotide, designed as: ON switch for flavin mononucleotide

Sequence | apparent Kd [1] [nM] | apparent Kd [2] [nM] | apparent Kd [3] [nM] | apparent Kd [4] [nM]
UCGGCGCGAGGAUAUACGUUUGCGCGUUUUCGUUUGCGCGUACAUGAGGAUCACCCAUGUAGAAGGCGCGCGGC | 13.1 | 13.4 |  | 
UGCAUGCUAGGAUAUACGGGACAUUAGGGUUUGUCGUGUGGACAUGAGGAUCACCCAUGUAGAAGGAGCGUGCU | 49.5 | 207 |  | 
UUUGGGUGGCUGGAGGAUAUCCUGGUUGUUACAUGAGGAUCACCCAUGUGCCGCGCGGUGCGCUGGGAGAAGGCUGGCGGCCGUU |  |  | 130 | 27.6
UAAGUGUGAGGAUAUUCGUAGUACACGGAGACGUGUAUUACGGAGAAGGCACAUGAGGAUCACCCAUGUUCCUU | 20.7 | 182 |  | 
AUACAUGAGGAUCACCCAUGUCGCAGGUUAAGGCCCAAAUCGAGAAGGGAUUCGGUCAAGCCUAAUCAGGAUAUCGGUGGAGCC |  |  | 84.3 | 69.6
UUAGAAUUGUUAGGAUAUUAAUUAUUUUUUAGUAUGAUCUACAUGAGGAUCACCCAUGUUAAAUAUAAGAAGGAACGUUAUAUU | 63.6 | 63.6 |  | 
GGAUAAGACAGAGGAUAUACGUGCUAGAGAUACUAGCAAAAUUUCCUCACAUGAGGAUCACCCAUGUAGAAGGCUGUCCUAUCG | 16.9 | 291 |  | 
GGAAAACAUGAGGAUCACCCAUGUGAGGAUAUCGAUGUCCACCCUCCCGUGCGGGACUCGAGAAGGCACUUGGA | 50.9 | 56.4 |  | 
GGAUGUCAAAGACAUCCAAUACGAACAUGAGGAUCACCCAUGUAGGAUAUGCUACUCAAAGAGUAGCAGAAGGACAUGUGCCUU | 33.6 | 271 |  | 
AAAAAAAAGGGUGAGGAUAUAGAAAAAAAAACAUGAGGAUCACCCAUGUGAAAAAAAAAAAAAAGCUAGAAGGCACAAAAAAAAAA |  |  | 243 | 162
GUUUUGGGAGGAUAUAUGUGGAUUAUUUUCGUAUGUUGUUUACAUGAGGAUCACCCAUGUAGAAGGUCUAGAGC | 68.3 | 198 |  | 
AUUAUGAAGCAGUUAUAACUCUAAACAUGAGGAUCACCCAUGUAGGAUAUCAGCACGAUAAGUGCUGAGAAGGACAUCUGCUUC | 15.3 | 18.4 |  | 
CUUUGGUCAGGAUAUGGUGGGCUGGUCGCGCGGCCGGGUGGCCAGAAGGGACAUGAGGAUCACCCAUGUACGGC | 35.5 | 59.7 |  | 
CGUGUCAUCGAGAAGGCCUCAACAUGAGGAUCACCCAUGUUGUAAUAUGGGAGGAUAUCGAUGAUACAGCUACGUUUCGUAGCU |  |  | 18.8 | 5.8
ACAUGAUCAGGAUAUACAUGAGGAUCACCCAUGUUUAUCAAAAAAAGGCUUUCAUCAUGUAGAAGGGAUCUUGU | 20.4 | 65.7 |  | 
CUUAGACAUGAGGAUCACCCAUGUGAGGAUAUGAUGCGAAUAAAGAAAGAAGAAAGCAUCAGAAGGCACAUAUG | 115 | 349 |  | 
AGAAACUACGAGAAGGACAUAUGGUUCUUCAGUUACAUGAGGAUCACCCAUGUAGGAUAUCGUAGUUUCAGGAUCGUGAGAUCA | 7.33 | 21.7 |  | 
GUCGGAAACGACAAAAGUACCCGAGCAGAAGGCAUGUCAUAAGACAUGAGGAUCACCCAUGUGCAUGAGGAUAUGCUCGGGUAC |  |  | 5.83 | 5.28
CUUUUGUGAGGAUAUCAGUAGUAAAAAAAUAAAAUUAUUACUGAGAAGGCACAUGAGGAUCACCCAUGUUCCUC | 34 | 196 |  | 
UGCAGCGUGCACAUGAGGAUCACCCAUGUGCCAGCGGACGCACAGGAUAUGCAAUCGUACGGCUAGCAGAAGGGUGGGUCUCAC |  |  | 13.5 | 7.13
CCUUUCCGAGGAUAUACAUGAGGAUCACCCAUGUGAUCCUAAGGCUGAUCAAGCCUAUGUAGAAGGCGCAAAUC | 133 | 182 |  | 
GCCAUCACGUGAGGAUAUGCUCCCGUUUCGGGAGCAGAAGGCAUGUCAUCAGACAUGAGGAUCACCCAUGUAGUUAAGAUGGCA |  |  | 43.6 | 13.1
CCUCUACAUGAGGAUCACCCAUGUGAGGAUAUAUGCCCAUUACGCCAAGAGCGUGAUGAUAGAAGGCACAGGGU | 22 | 72.7 |  | 
GCCUUAUCGGUCAGGAUAUACACUUGUUAGUUGUUGUAGAAGGGACAUGAGGAUCACCCAUGUACAUUACAUUG | 23.2 | 58.5 |  | 
GAACUGAAGCAUAGCUUUAGUCGUACAUGAGGAUCACCCAUGUAGGAUAUGGUAGGCAUAGCUUACUAGAAGGAUAGAGUGAUU | 96.5 | 67.9 |  | 
CACUCAUGUCUAGGAUAUGAGUGACAAGCGCGAAGUUUUUUCGGCGCUAGCUCAGAAGGAGACAUGAGGAUCACCCAUGUAAGG | 69.1 | 18.2 |  | 
AGUGCUAUGUAGAAGGCAGAUCUGAUUCAGAUCUGAGGAUAUACAUGAGGAUCACCCAUGUUAUGCACCAGCACGAGAGUGCAG | 9.24 | 22.6 |  | 
CUCAUGAGAGGAUAUACAUGAGGAUCACCCAUGUUCUUAUCUCGUCGGGCUCCAUUACGUAGAAGGCUCAUUUG | 29.4 | 46.9 |  | 

Sequence | apparent Kd [1] [nM] | apparent Kd [2] [nM] | apparent Kd [3] [nM] | apparent Kd [4] [nM]
UAAUAAUUAUGAGGAUAUAUACAACAUGAGGAUCACCCAUGUACCCAUGUAGUAGAAGGCAUAUUUUUAGUUAAUAACAUAACU |  |  | 75.2 | 31.1
AUAUUAAUAUAGGAUAUCGAAUUUAUUAAUUAUCGAGAAGGAUAAACAUGAGGAUCACCCAUGUGGUAUCAUGG | 181 | 225 |  | 
CUGGGCGGUUUGCCCACACUGUCACAGGAUAUGCCCAAAACAUGAGGAUCACCCAUGUCAAAUACGCAGAAGGGUGAUCGGAAC |  |  | 107 | 62.5
GGGCCCGGAGGAUAUACAUGAGGAUCACCCAUGUACCCGGGUUUUAUUGGGCCCGGGUGUAGAAGGCCGGGCCC | 13.1 | 14.8 |  | 
GGUCUGAUAUGAGGAUAUGCUCAGGAAUACUGAGCAGAAGGCAUGUGAAAACAUGAGGAUCACCCAUGUAUGAUCUACAGACCA |  |  | 47 | 21.8
UAUAUACAUGAGGAUCACCCAUGUCAGGAUAUGCGCCGAUUAUAUACAUAAGAUCGGUGCAGAAGGGACACUAA | 35.5 | 67.2 |  | 
GUCAGCUCGUGAGGAUAUACAACACUGCUUCGGCGGUGUAUUAAGAUCACAUGAGGAUCACCCAUGUAGAAGGCACGAGCUGAU | 13.1 | 249 |  | 
AUGCGGUCAGGAUAUGCAUGGCGGGACUUGCGUCGUGGCGUGGAGAAGGGACAUGAGGAUCACCCAUGUGGAGG | 108 | 87 |  | 
GGGUACAUCGGAGGAUAUCAUGUCAAUACAUGAGGAUCACCCAUGUCGAUGGAGACAUCGGAGAUUGAGAAGGCCGAUGUACCG |  |  | 66.5 | 6.99
GUGGUCAGACAUGAGGAUCACCCAUGUGGAAUAAAUAAGGAAAAGGAUAUGGAAUAUAGGAUAUACCAGAAGGUUUGGUUGGUG |  |  | 105 | 127
AACAAUCUAUCUGAGGAUAUCAUGAAAUAAACAUGAGGAUCACCCAUGUGCAGGAAAUCUGCAUAUGAGAAGGCAGAUAGAUUGA |  |  | 1340 | 56.1
UUAUGGUUCAAGAAGGAUGUAUUUGACUUAUACAUAGGAUAUUGUUAAAUUGAUAAUUAAUGUAACAUGAGGAUCACCCAUGUA |  |  | 8.1 | 7.39
ACUGUUAAGACAGGAUAUCGAUUAUAACCUCUAAAACAUGAGGAUCACCCAUGUAGUCCGUAUUGCGAGAAGGGUCAUCUUAGA |  |  | 274 | 205
UAAUAAUAAUAAUACGUCAUUACAUGAGGAUCACCCAUGUAUAAGGAUAUGCAGUGGAAUACACUGCAGAAGGUAUACAAGACG | 22.6 | 26.7 |  | 
AGACGGAGCUGAGGAUAUAUACAUGAGGAUCACCCAUGUAAGCUCCAGGAAACUGGAGCAAAUGUAUAGAAGGCAGCUCCGUCA | 28 | 45.9 |  | 
CGUGCGUAUGUGAGGAUAUGCUGGUCCUUGGAUCGGCAGAAGGCACAUGAGGAUCACCCAUGUGGUGUCGUUCG | 219 | 31.6 |  | 
AGUAAGAUGCAGAAGGUGUCAGCGAGAGCUGCGACAUGAGGAUCACCCAUGUACUAGUGAGAGUACAAGGAUAUGCAUCUUACA |  |  | 313 | 45.7
CGUGUUAUCGAAGGAUAUGGAUACAUGAGGAUCACCCAUGUAUAUUUUGUGAUCAAGUUUAAGAUCCAGAAGGUCGUAUACACG | 54.9 | 119 |  | 
CUCCGGCAAGGAUAUGCGUCUUCUCCCAUGAAACAAAAUAAACAUGAGGAUCACCCAUGUAGAAGGUGCAGGAC | 33.1 | 28.6 |  | 
UGUUGUAUUACAGGAUAUCUAUUAUUUUUAUUUAGAGAAGGGUAUUCACAUGAGGAUCACCCAUGUAUAUACGAGGAAGUUGUG |  |  | 52.6 | 58.9
UGGAGGUCAGGAUAUGCAUGGCGGGACUUGCGUCGUGGCGUGCAGAAGGGACAUGAGGAUCACCCAUGUGGAGU | 112 | 77.4 |  | 
UCCUGACCGAGAGAUAGGAGUAGUAGAAGGCGACCGGUGCCAGAUGACAUGAGGAUCACCCAUGUCGAGGAUAUACUACAGAAU | 6.99 | 9.63 |  | 
GGUGCGUAUGUGAGGAUAUGCUGGUCCUUGGAUCCGCAGAAGGCACAUGAGGAUCACCCAUGUGGUGUCGUACC | 299 | 27.6 |  | 
GUCUGUUACGAGAAGGACAAUUGGAUGCAGGCUGUAGGAUAUCGAGGCAGACAUGAGGAUCACCCAUGUAGGCUUACGAUGGGU | 11.7 | 19.1 |  | 
AGCGCGGUCCACUUGGACGCCUACGAGGAUAUCCCGUCACAUGAGGAUCACCCAUGUAGGCGCAUGGAGAAGGCGUAGAAAUCA |  |  | 152 | 13.7
CCGACCUUGGCAGGAUAUAGACUCGAAGUUGAUCCCGCCGGUGGAGACAUGAGGAUCACCCAUGUCUAGAAGGGCCAGUCGAAA | 16.2 | 72.9 |  | 
CGUGCGUCGACAGGAUAUACAGAUUGGCUCCGGUACAUGAGGAUCACCCAUGUAGAAGGGUCACGCGCGGAUAGAACAUUCUAA | 9.09 | 40.3 |  | 
